Assay results: the EternaBench riboswitch data

Test system: MS2 coat protein
Assay: apparent Kd, MS2 coat protein; higher = weaker binding; RNA-MaP array; FMN 200 µM where present
Procedure, shortened: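 Green signal from SNAP-549-labelled MS2 coat protein was normalised to red-channel RNA signal and to the median Fmax of control clusters. The protein was titrated from 0.7 or 1.5 nM, doubling to 3 µM, without and then with constant ligand, over designs transcribed by stalled E. coli RNA polymerase on Illumina sequencing-chip clusters, in 100 mM Tris-HCl pH 7.5, 80 mM KCl, 4 mM MgCl2, BSA, DTT, yeast tRNA and Tween-20. The apparent Kd is the median of filtered per-cluster binding-curve fits.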

[1] = designed as: OFF switch for flavin mononucleotide, no ligand
[2] = ligand present: flavin mononucleotide, designed as: OFF switch for flavin mononucleotide
[3] = designed as: ON switch for flavin mononucleotide, no ligand
[4] = ligand present: flavin mononucleotide, designed as: ON switch for flavin mononucleotide

| Sequence | apparent Kd [1] [nM] | apparent Kd [2] [nM] | apparent Kd [3] [nM] | apparent Kd [4] [nM] |
| --- | --- | --- | --- | --- |
| CCUUUGAAGAUCCUAAAUUUCGACAUGAGGAUCACCCAUGUGCAGGAUAUCGUGCCAGUGAUGUACGAGAAGGGCAGACUCUGC | 54.3 | 58 |  |  |
| CCUUUUGUAUAAGGAUAUGUAACAAGGCGUAGGUGGGUAGGACUUGCGCUUACAGAAGGUAUACAUGAGGAUCACCCAUGUCGA | 32.4 | 240 |  |  |
| CGAACUCCGUAGAAGGGUGACAUGAGGAUCACCCAUGUGCGAGCGGAGGGAGUCAGCGGCUCGCCACAGGAUAUACGGAGCACG |  |  | 49.4 | 107 |
| CGACAUUACACAGGAUAUCCUCGACUUUGUCGAGGAGAAGGGUGUAAACAUGAGGAUCACCCAUGUAUAAUGUCGAAAUAUAAU |  |  | 221 | 28.9 |
| CGACCCUGAACGAAAUCAUGCAGUCAGGAUAUACAUGAGGAUCACCCAUGUGCGUACCAACUCGUGUAGAAGGGACUUUCAGGA | 15.6 | 32.3 |  |  |
| CGACGAGUGGAGAAGGACUUUGACUAGCACAGGGUAGGAUAUCCACAUGAGGAUCACCCAUGUAGGAUACUUAUUGGGCCGCCU | 6.96 | 22.8 |  |  |
| CGACGUUGGGAGAAGGAGUAAAAUACAUGAGGAUCACCCAUGUCAGGUGCUAGGAUAUCCUCGCGUGGCAGGGUCGGCCCGUGU |  |  | 97.2 | 32.7 |
| CGAGUUUUUGAGAAGGCAUAUAAUAAGAUUUCCCAUGUUAACAUGAGGAUCACCCAUGUUUAGUAUGAGGAUAUCAGUAGGUCG | 5.79 | 5.8 |  |  |
| CGAUAAAGCUGAGGAUAUGAGAAUAGAAAGAAAUCAGAAGGCAGACAUGAGGAUCACCCAUGUGAGUUCUCGAGAUUACAUGGU | 250 | 529 |  |  |
| CGAUAGGACAGAGGAUAUACACAUGAGGAUCACCCAUGUAAUUACAAUUCUUGUGGUUCUUCCAUGUAGAAGGCUGUCCUAUCG | 113 | 335 |  |  |
| CGAUAUAACUCAGGAUAUCGGCAUGGGUAGAUUACAUGAGGAUCACCCAUGUGCAUGUCCCGGCACGAGAAGGGAGUAACGCAU |  |  | 290 | 47.8 |
| CGAUGUUAUGCAGGAUAUCUCUCUUGUUUGAGGAGAGAAGGGCAUAGGGAGACAUACGCCUUAUUACAUGAGGAUCACCCAUGU | 8.83 | 8 |  |  |
| CGCAACAUACAGAAGGAGUUAUUGAGAGGUUUACUAGGAUAUGUUCACAUGAGGAUCACCCAUGUCGUUUGGGAUUUUGUUGCG | 125 | 51.3 |  |  |
| CGCAAGUAUACAUGAGGAUCACCCAUGUAAGAUAGGGUAAUCAGAAGGUACAAUUAGAGAUAGAGUAAGGAUAUGAAAUUUGCG |  |  | 358 | 94.5 |
| CGCACUAUACAUGAGGAUCACCCAUGUUAAUAUGAGAUAGUCAGAAGGCAUUGUAUGAGAAAUUAUGAGGAUAUGAAUAGUGCG |  |  | 106 | 32.8 |
| CGCAUGCGUAGAAUUAGCUGCUGACAGGAUAUGACAUGAGGAUCACCCAUGUGAUUUAAGAAGAGUCAGAAGGGUCACGAUGCG | 7.8 | 13.5 |  |  |
| CGCCAUUUAACAACGGCGCGGUCGAGAAGGGUACAUGAGGAUCACCCAUGUCACGUUCCUCCUGUACAGGAUAUCGUACGGGUA | 67 | 146 |  |  |
| CGCGAACAUGAGGAUCACCCAUGUGAAAAACAUAGAGGAUAUGUCGCAUGCGUGUAAAAGACAGAAGGCUAUCGCG |  |  | 76.7 | 27.9 |
| CGCUACACCCAGAAGGACAUGAGGAUCACCCAUGUAGGAUAUGGGAGACACAGUCCCAUGUAGAGAAACUACGCUAGUGUAGCG |  |  | 200 | 81.4 |
| CGCUACAUGAGGAUCACCCAUGUACUAACUUGCACGUGAACGAGAAGGCCACAGCAACCCUGCGUGGAGGAUAUCGUGGUGCCA |  |  | 8.49 | 7.48 |
| CGCUACGUUUCGUAGCAGCUAGGUGAGGAUAUUCAAUUUUUCACAUGAGGAUCACCCAUGUAUGUGAAGAAGGCGCCUAGAAAG |  |  | 11.8 | 5.64 |

| Sequence | apparent Kd [1] [nM] | apparent Kd [2] [nM] | apparent Kd [3] [nM] | apparent Kd [4] [nM] |
| --- | --- | --- | --- | --- |
| CGCUCAAGAGAGAAGGAUUGAAUCAGAAGGCGUUACAUGAGGAUCACCCAUGUAUAGUAGUGUAACGAGGAUAUGAAAUGAGCG | 133 | 437 |  |  |
| CGCUCAAUUACUUUGAAUAGAAUCAGAAGGCGUAACAUGAGGAUCACCCAUGUAUUGACGUGUAACGAGGAUAUGAAUUGAGCG | 4.7 | 4.57 |  |  |
| CGCUCAAUUCAGAAGGAUAGAAUCAGAAGGCGUAACAUGAGGAUCACCCAUGUAUAGAAGUGUAACGAGGAUAUGAAUUGAGCG | 11.5 | 10.2 |  |  |
| CGCUCAGAGAACGAUACGAAUAGACAUGAGGAUCACCCAUGUAGAAGGACAACGGAAUAAACGUUGUAGGAUAUACAUUUAGUG | 34.3 | 90.4 |  |  |
| CGCUGGACUGAGAAGGCCAUGUGGGACGCGAACAGUGAUGUUAGGGCAUGGAGGAUAUCAGACAUGAGGAUCACCCAUGUAACC |  |  | 392 | 38 |
| CGGAAAAGGUAGGAUAUGCUAGACGAAAGUCUAGCAGAAGGACCUACAUGAGGAUCACCCAUGUGUCCAAUCCG | 56.3 | 24.7 |  |  |
| CGGCCGUAAGGAUAUACAUGAGGAUCACCCAUGUAUGGAAUAGCAUGAGGCGGCCCAGGUAGAAGGUAUGCCCG | 20.8 | 30.5 |  |  |
| CGGCGCUGUCGAGAGGAUAUGCGGUGAUGGACAUGAGGAUCACCCAUGUUAGCGAUAGCAUCACGGUAGAAGGCUCCACAGCCGU |  |  | 31.8 | 13 |
| CGGCUACCCAGUAUGGGUAUUUUUACAGAAGGCCAGGCACAUGAGGAUCACCCAUGUCAAGUUUUGGAGGAUAUGUUAGUGUCG |  |  | 5.58 | 4.25 |
| CGGGAAGUCGUAGGAUAUGGUGAUGUACAUGAGGAUCACCCAUGUCCGUCUUCUCUCACAAGAUGCCAGAAGGACGACUUCCGG |  |  | 766 | 103 |
| CGGGAGUCAGGAUAUACGAACAUGUCGCCAGAUGUCAAGGUACAUGAGGAUCACCCAUGUAGAAGGGAGGAGUU | 91.9 | 56.6 |  |  |
| CGGGAGUCAGGAUAUACGAACAUGUCGCCAGAUGUCAUGGUACAUGAGGAUCACCCAUGUAGAAGGGAGGAGAU | 139 | 103 |  |  |
| CGGGCGCGAGGAUAUACAUGAGGAUCACCCAUGUAACGGGUUUGAAUCGGGCUUGCGUGUAGAAGGUGUGUUUG | 86 | 73.8 |  |  |
| CGGGCGCGAGUAGGAUAUGUAUAUUUGCCGGGUCCGUGAUCACAUGAGGAUCACCCAUGUGGUAAGCAGAAGGAUUCGGUCCGA | 6.04 | 7.8 |  |  |
| CGGGUCUGAGGAUAUCCAUCUUCAUACAUGAGGAUCACCCAUGUUUACCCUUGGGUUCCUGGAGAAGGCAGUUUUC | 166 | 162 |  |  |
| CGGUACUAGGGAGGAUAUGGGAAGAUACAUGAGGAUCACCCAUGUUUAAGAAUGCCGAGAGGCAACUAGAAGGCCCUAGUACCU |  |  | 353 | 20.7 |
| CGGUGACGUGUAGGAUAUGGAGAUGGGUUUUGGCCAGAAGGACAUGAGGAUCACCCAUGUGGUAGAGGGUUGGCGGCUGCCCGU | 16.7 | 18.7 |  |  |
| CGGUUCUGAGGAUAUCCACCCUCAUACAUGAGGAUCACCCAUGUUCACCCUUGGGUUCCCGGAGAAGGCAGUUUUC | 233 | 570 |  |  |
| CGUAAGAUGCAGAAGGUGUUAGCUAGAGCUACGACAUGAGGAUCACCCAUGUACUAGAAACAGUACAAGGAUAUGCAUCUUACC |  |  | 18.8 | 6.58 |
| CGUAGCUCCUGUUCGAAUCUCCGUGAGGAUAUCUUCAGACAUGAGGAUCACCCAUGUACAAAGGAAGAGAAGGCACGGUCCGAU |  |  | 4.86 | 4.33 |
